The species named for assay [1] is Rattus norvegicus. As to the kind of experiment: Stimulation of levator ani muscle weight in Sprague-Dawley rat at 2 mg/day relative to testosterone. The format is functional. A digest of the protocol:
(§1)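 Agonist mode of a five-day modified Hershberger assay in immature (about 50 g) castrated male Sprague–Dawley rats. Activity is % stimulation of tissue weight, with vehicle-treated control set to 0% and testosterone-alone control to 100%.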

Assay [2] concerns Rattus norvegicus. As to the kind of experiment: Stimulation of prostate weight in Sprague-Dawley rat at 2 mg/day, po relative to testosterone. The format is functional, Prostate gland. In outline:
as §1

Assay [3] concerns Rattus norvegicus. As to the kind of experiment: Inhibition of prostate weight in Sprague-Dawley rat at 2 mg/day, po relative to control. The format is functional, Prostate gland. A digest of the protocol:
(§2)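 Five-day antagonist assay in immature (about 50 g) castrated male Sprague–Dawley rats. Compound given po in 20% cyclodextrin once daily at 2 mg/day for 5 days, with testosterone propionate co-dosed sc in sesame oil at 0.1 mg/d ([…]). Read-out is % inhibition of testosterone-enhanced tissue weight, with vehicle control set to 100% and testosterone-alone control to 0%; n = 3/group.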

The species entered for assay [4] is Rattus norvegicus. As to the kind of experiment: Stimulation of levator ani muscle weight in Sprague-Dawley rat relative to testosterone. Type of assay: functional. A digest of the protocol: as §1
The subject of assay [5] is Rattus norvegicus. As to the kind of experiment: Inhibition of seminal vesicle weight in Sprague-Dawley rat at 2 mg/day, po relative to control. Type of assay: functional. In outline:
as §2

For assay [6], the species on record is Rattus norvegicus. As to the kind of experiment: Stimulation of prostate weight in Sprague-Dawley rat relative to testosterone. The format is functional, organism-based. The conditions noted are these: Prostate gland. In outline:
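Immature castrated male Sprague–Dawley rats (about 50 g) were dosed for five days. Prostate weight was expressed as percent stimulation: vehicle-treated controls were set to 0% and testosterone-alone controls to 100%. The testosterone propionate reference was given subcutaneously at the nape of the neck at 5 mg/kg in sesame oil.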

Assay [7] is filed under the species Rattus norvegicus. As to the kind of experiment: Stimulation of prostate weight in Sprague-Dawley rat at 3 mg/day relative to testosterone. Type of assay: functional, Prostate gland. In outline:
as §1

The test system of assay [8] is Rattus norvegicus. As to the kind of experiment: Stimulation of levator ani muscle weight Sprague-Dawley rat at 5 mg/kg, sc. Type of assay: functional. The note with it: route subcutaneous. In outline: (§3)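 Testosterone propionate injected sc at the nape of the neck at 5 mg/kg in sesame oil, in immature (about 50 g) castrated male Sprague–Dawley rats in a five-day modified Hershberger assay. Read-out is stimulation of tissue weight.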

Assay [9] relates to Rattus norvegicus. The assay is described as follows: Stimulation of prostate weight in Sprague-Dawley rat at 5 mg/kg, sc. The format is functional, Prostate gland. The note with it: route subcutaneous. In outline: as §3

The source made the active and inactive calls. The calls are words filed in the database; no cut-off is given here.

Consider `CCOC(=O)C1=NN2C(=O)C(=O)N(c3ccc(C#N)c(C(F)(F)F)c3)C(=O)C2(C)C1` (stereo unspecified), for which the Activity in the assay filed under Rattus norvegicus [1] and with Rattus norvegicus [2] was less than 10% throughout. This molecule also gave an Inhibition in the assay on Rattus norvegicus [3] of 15%.
As to `C[C@@]12CCCN1C(=O)N(c1ccc(Cl)c(C(F)(F)F)c1)C2=O`, the outcome in the assay listed under Rattus norvegicus [4] and in the assay listed under Rattus norvegicus [6] was inactive. Besides, the Inhibition in the assay on Rattus norvegicus [5] is recorded as less than 10%; in the assay with Rattus norvegicus [3], 32%.
Regarding `C[C@@]12CCCN1C(=S)N(c1ccc(Cl)c(Cl)c1)C2=O`, the outcome in the assay listed under Rattus norvegicus [4], with Rattus norvegicus [2] (Prostate gland) and in the assay listed under Rattus norvegicus [6] was inactive. In addition, the Inhibition was 27% with Rattus norvegicus [5] and 17% with Rattus norvegicus [3].
Take `CC12CC(C(F)(F)F)=NN1C(=O)N(c1ccc([N+](=O)[O-])c(C(F)(F)F)c1)C2=O` (stereo unspecified): the results for the Activity in the assay listed under Rattus norvegicus [1] and in the assay with Rattus norvegicus [2] were 73% and 51%, respectively. The molecule further gave an Inhibition in the assay on Rattus norvegicus [3] of 39%.
Consider `CC(=O)Nc1ccc(C2=NN3C(=O)N(c4ccc(C#N)c(C(F)(F)F)c4)C(=O)C3(C)C2)cc1` (stereo unspecified), for which the figures for the Activity in the assay filed under Rattus norvegicus [1] and in the assay with Rattus norvegicus [2] were 13% and less than 10%, respectively. Further, the Inhibition in the assay with Rattus norvegicus [3] worked out at 25%.
For `C[C@@]12CCCN1C(=S)N(c1ccc(C#N)c(C(F)(F)F)c1)C2=O`, the outcome in the assay listed under Rattus norvegicus [4] and in the assay filed under Rattus norvegicus [6] was inactive. For the same molecule, the Inhibition was determined as 95% in the assay on Rattus norvegicus [5] and 78% in the assay on Rattus norvegicus [3].
On to `CC12CNC(=O)N1C(=O)N(c1ccc(C#N)c(C(F)(F)F)c1)C2=O` (stereo unspecified), for which the values for the Inhibition in the assay with Rattus norvegicus [5] and in the assay with Rattus norvegicus [3] were 86% and 79%, respectively.
Take `CC12COC(=O)N1C(=O)N(c1ccc(C#N)c(C(F)(F)F)c1)C2=O` (stereo unspecified): the Inhibition is listed as 80% with Rattus norvegicus [5] and 75% in the assay with Rattus norvegicus [3].
With `CC12CNC(=O)N1C(=O)N(c1ccc(Cl)c(C(F)(F)F)c1)C2=O` (stereo unspecified), the Inhibition was 19% in the assay with Rattus norvegicus [5] and 33% in the assay on Rattus norvegicus [3].
In the case of `CC(O)(CS(=O)(=O)c1ccc(F)cc1)C(=O)Nc1ccc(C#N)c(C(F)(F)F)c1` (stereo unspecified) [BICALUTAMIDE], the result in the assay filed under Rattus norvegicus [4] and in the assay filed under Rattus norvegicus [6] was inactive. Besides, the values for the Inhibition with Rattus norvegicus [5] and in the assay on Rattus norvegicus [3] were 80% and 70%, respectively.
In the case of `CN1CC2(C)C(=O)N(c3ccc(Cl)c(C(F)(F)F)c3)C(=O)N2C1=O` (stereo unspecified), the Inhibition was determined as 85% in the assay on Rattus norvegicus [5] and 77% in the assay with Rattus norvegicus [3].
In the case of `C[C@@]12CCCN1C(=S)N(c1ccc(Cl)c(C(F)(F)F)c1)C2=O`, the outcome in the assay filed under Rattus norvegicus [4] and in the assay filed under Rattus norvegicus [6] was inactive. The Inhibition in the assay with Rattus norvegicus [5] was less than 10%; with Rattus norvegicus [3], 19%.
In the case of `CC12COC(=O)N1C(=O)N(c1ccc([N+](=O)[O-])c(C(F)(F)F)c1)C2=O` (stereo unspecified), the results for the Inhibition in the assay with Rattus norvegicus [5] and in the assay with Rattus norvegicus [3] were 28% and 43%, respectively.
Take `CC12CC=NN1C(=O)N(c1ccc(C#N)c(C(F)(F)F)c1)C2=O` (stereo unspecified): the Activity in the assay filed under Rattus norvegicus [1] and in the assay with Rattus norvegicus [2] was less than 10% each time. The molecule also displayed an Inhibition in the assay with Rattus norvegicus [3] of 26%.
With `CCOC(=O)C1=NN2C(=O)N(c3ccc([N+](=O)[O-])c(C(F)(F)F)c3)C(=O)C2(C)C1` (stereo unspecified), the Activity in the assay listed under Rattus norvegicus [1] and in the assay on Rattus norvegicus [2] was less than 10% in each case. This molecule also yielded an Inhibition in the assay on Rattus norvegicus [3] of 35%.
Consider `C[C@@]12CCCN1C(=O)N(c1ccc(C#N)c(C(F)(F)F)c1)C2=O`, for which the outcome in the assay filed under Rattus norvegicus [4] and in the assay listed under Rattus norvegicus [6] was inactive. Also, the Inhibition in the assay with Rattus norvegicus [5] is reported as less than 10%; in the assay with Rattus norvegicus [3], 69%.
With `C[C@]12CC(C(F)(F)F)=NN1C(=O)N(c1ccc(C#N)c(C(F)(F)F)c1)C2=O`, the Activity turned out to be 42% in the assay filed under Rattus norvegicus [4] and 14% in the assay listed under Rattus norvegicus [7]. In the assay on Rattus norvegicus [3], the Inhibition is listed as 21%.
Take `CCC(=O)O[C@H]1CC[C@H]2[C@@H]3CCC4=CC(=O)CC[C@]4(C)[C@H]3CC[C@]12C` [TESTOSTERONE PROPIONATE]: the Activity with Rattus norvegicus [8] and in the assay with Rattus norvegicus [9] was 100% throughout.
For the molecule `C[C@@]12CC(C(F)(F)F)=NN1S(=O)(=O)N(c1ccc(C#N)c(C(F)(F)F)c1)C2=O`, the Activity came to 66% in the assay filed under Rattus norvegicus [1] and 41% in the assay with Rattus norvegicus [2]. The molecule further came in with an Inhibition in the assay with Rattus norvegicus [3] of 28%.
On to `CC12CNC(=O)N1C(=O)N(c1ccc([N+](=O)[O-])c(C(F)(F)F)c1)C2=O` (stereo unspecified), for which the Inhibition in the assay on Rattus norvegicus [5] turned out to be 15%; in the assay on Rattus norvegicus [3], 32%.
As to `C[C@@]12CCCN1C(=O)N(c1ccc(Cl)c(Cl)c1)C2=O`, the result in the assay filed under Rattus norvegicus [4], in the assay with Rattus norvegicus [2] (Prostate gland) and in the assay filed under Rattus norvegicus [6] was inactive. Also, the figures for the Inhibition with Rattus norvegicus [5] and in the assay with Rattus norvegicus [3] were 16% and 11%, respectively.
As to `C[C@@]12CC(C(F)(F)F)=NN1C(=O)N(c1ccc(C#N)c(C(F)(F)F)c1)C2=O`, the Activity in the assay filed under Rattus norvegicus [4] stood at 75%; in the assay filed under Rattus norvegicus [7], 11%. In the assay on Rattus norvegicus [3], this molecule displayed an Inhibition of 26%.
Take `C[C@@]12CC(C(F)(F)F)=NN1C(=O)C(=O)N(c1ccc(C#N)c(C(F)(F)F)c1)C2=O`: the values for the Activity in the assay listed under Rattus norvegicus [1] and with Rattus norvegicus [2] were 21% and 12%, respectively. Also, the Inhibition in the assay with Rattus norvegicus [3] is on record as 27%.
For `C[C@@]12CC(C(F)(F)F)=NN1[S+]([O-])N(c1ccc(C#N)c(C(F)(F)F)c1)C2=O` (stereo partly specified) the same measures were 117%, 58% and 41%.
On to `CC12COC(=O)N1C(=O)N(c1ccc(Cl)c(C(F)(F)F)c1)C2=O` (stereo unspecified), for which the Inhibition in the assay on Rattus norvegicus [5] was found to be 51%; with Rattus norvegicus [3] it was 55%.
`CCOC(=O)C1=NN2C(=O)N(c3ccc(C#N)c(C(F)(F)F)c3)C(=O)C2(C)C1` (stereo unspecified): the Activity in the assay listed under Rattus norvegicus [4] and in the assay with Rattus norvegicus [2] was less than 10% throughout. For the same molecule, in the assay with Rattus norvegicus [3], the Inhibition worked out at 16%.
Regarding `CN1CC2(C)C(=O)N(c3ccc(C#N)c(C(F)(F)F)c3)C(=O)N2C1=O` (stereo unspecified), the results for the Inhibition in the assay with Rattus norvegicus [5] and in the assay on Rattus norvegicus [3] were 85% and 87%, respectively.

Values taken from ChEMBL document CHEMBL1139725, “Synthesis and SAR of novel hydantoin derivatives as selective androgen receptor modulators” (2006).
